Screening results: PubChem BioAssay, The Scripps Research Institute Molecular Screening Center
OXTR agonist: agonists of human oxytocin receptor | P30559 | CHO-OTR cells, Fluo-8 calcium fluorescence; normalized: DMSO 0%, oxytocin 100% | activation, % at 3 µM | hit rate 0.32% among 320,000;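 active = activation above the mean of all tested compounds plus 3 SD, cutoff set per screening run, cut at about 20% in these data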;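 note: peak over basal fluorescence ratio from a 100 s FLIPR kinetic read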
TRPN1 ag: agonists of zebrafish TRPN1 channel; HEK293 zebrafish TRPN1-YFP, Fluo-8 calcium fluorescence; 100% = response to 87 µM carbachol; activation, % at 3 µM; hit rate 0.18% among 220,000; AID 1424;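 active = activation above its plate's cutoff, the mean activation of test wells on that plate plus 3 SD, cut at about 19% in these data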;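 note: 0% = DMSO alone and 100% = 87 µM carbachol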
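System: zebrafish TRPN1-YFP in HEK293 cells / Dosing: 3 µM single point / Timing: dye loading 1 h at 37 °C, then 30 min room temperature / Signal: Fluo-8 calcium fluorescence, excitation 470-495 nm, emission 515-575 nm / Read-out basis: percent activation from peak over basal fluorescence ratio, control-normalized / Control set: high carbachol 87 µM, low DMSO alone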
TRPML3 agonist: activates the human TRPML3 channel. Q8TDD5. HEK293 TRPML3-YFP, Fluo-8 calcium fluorescence; 100% = the carbachol control signal. activation, % at 3 µM. hit rate 0.29% among 220,000;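 active = activation above its plate's cutoff, the mean activation of the plate's test wells plus 3 SD, cut at about 12% in these data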;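 note: 0% = DMSO only wells and 100% = carbachol wells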
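Test system – HEK293 line with stable expression of human TRPML3-YFP channel · Control set – carbachol 87 µM final as high control (100%), DMSO as low control (0%) · Signal – Fluo-8 calcium dye fluorescence, ex 470-495, em 515-575 nm · Incubation – 1-h 37 °C dye load, 5-s basal, 120-s post-compound reads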
V1aR counter: counter-screen for oxytocin receptor agonists: human V1a receptor agonists | P37288 | CHO-V1R cells, Fluo-8 calcium fluorescence, agonist mode; 0% DMSO, 100% 3 nM vasopressin | activation, % at 3 µM | hit rate 0.25% among 320,000 | AID 2797;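 active = activation above the mean activation of all tested compounds plus 3 SD, per screening run, cut at about 20% in these data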;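 note: signal is peak over basal fluorescence ratio across a 100 second FLIPR read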
Target sequence (P37288 whole entry, looked up): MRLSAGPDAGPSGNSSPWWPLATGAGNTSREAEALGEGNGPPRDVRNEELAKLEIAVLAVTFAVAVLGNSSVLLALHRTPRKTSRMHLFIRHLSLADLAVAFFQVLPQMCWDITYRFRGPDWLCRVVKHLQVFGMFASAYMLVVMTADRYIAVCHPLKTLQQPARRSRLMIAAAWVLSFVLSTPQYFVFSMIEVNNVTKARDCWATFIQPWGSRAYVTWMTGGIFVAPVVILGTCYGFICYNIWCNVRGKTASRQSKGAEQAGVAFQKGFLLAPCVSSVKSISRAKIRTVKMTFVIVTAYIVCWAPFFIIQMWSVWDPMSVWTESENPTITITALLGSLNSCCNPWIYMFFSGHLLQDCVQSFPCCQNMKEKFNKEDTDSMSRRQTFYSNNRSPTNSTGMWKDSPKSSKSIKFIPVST
OXTR potentiator: human OXTR potentiation. P30559. CHO-OTR cells, Fluo-8 calcium fluorescence, potentiator mode; 0% = oxytocin EC15, 100% = EC100. activation, % at 3 µM. hit rate 0.061% among 320,000;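 active = activation above that plate's cutoff, the mean activation of tested compounds plus 3 SD, cut at about 6.6% in these data, passing the limit was not always enough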;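 note: 100% uses oxytocin at 75 nM as the full agonist control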
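Assay system: CHO-OTR cells, human receptor / Also added: oxytocin at about EC15, sub-maximal agonist stimulus / Dosing: single dose, 3.0 µM nominal final compound concentration / Incubation: 6 min pre-incubation, 100 s read / Technique: Fluo-8 calcium dye fluorescence / Read-out: % activation vs EC15 and EC100 oxytocin / Benchmarks: EC15 oxytocin low, 75 nM oxytocin high / Replicates: singlicate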
OXTR pot cf: human OXTR potentiation, confirmation; activation, % at 3 µM; 180 tested, under 10 active; CHO-OTR cells, Fluo-8 calcium fluorescence; scaled from low-dose to maximal oxytocin; shares compounds with OXTR potentiator;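 active = mean percent activation over triplicates above a cutoff set from solvent-only control plates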;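 note: compounds tested in the presence of an EC15 dose of oxytocin; 0% = EC15 oxytocin with DMSO and 100% = EC100 oxytocin with DMSO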
V1aR agonist cf: confirmation of human vasopressin V1a receptor agonists; shares compounds with V1aR counter; CHO-V1R cells, Fluo-8 calcium fluorescence, agonist; activation, % at 3 µM; hit rate 20% among 180; AID 434964;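 active = average activation exceeds primary screen hit cutoff, cut at about 21% in these data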;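 note: peak over basal fluorescence ratio during a 100 s FLIPR read; 0% = DMSO only wells and 100% = 3 nM vasopressin wells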
OXTR ag counter: counter-screen for V1a receptor agonists: oxytocin receptor agonists; activation, % at 3 µM; shares compounds with V1aR counter; hit rate 10% among 180; CHO-OTR cells, Fluo-8 calcium fluorescence, agonist; AID 434969;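 active = mean activation over three repeats above the cutoff from the earlier oxytocin receptor agonist screen, cut at about 20% in these data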;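 note: peak over minimum fluorescence ratio within a 100 second FLIPR read; 0% = DMSO only wells and 100% = oxytocin high control wells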
Active calls of the source: *; · = no result shown. An excerpt weighted towards active compounds, which were near 0.55% of everything screened.

SMILES	OXTR agonist	TRPN1 ag	TRPML3 agonist	V1aR counter	OXTR potentiator	V1aR agonist cf	OXTR ag counter	others
CCOC(=O)c1c(C)[nH]c(C(=O)CN2C(=O)NC3(CCCC3)C2=O)c1C	1	2	1	0	6.3*	·	·	OXTR pot cf=-7
O=S(=O)(c1ccc(Cl)nc1)N1CCCc2ccccc21	-2	-1	0	-1	8.3*	·	·	OXTR pot cf=1
CCCCn1c(N)c(N(CC)C(=O)c2ccc(-c3ccc(Cl)cc3)o2)c(=O)[nH]c1=O	0	·	·	0	12*	·	·	OXTR pot cf=-11
CCN(CC)CCCNC(=S)N1CCN(c2nc(-c3ccccc3)cs2)CC1	9	·	·	3	-1	·	·
CC(C)CN(C(=O)CSc1nnc2ccccn12)C1CCS(=O)(=O)C1 (configuration not stated)	1	·	·	2	15*	·	·	OXTR pot cf=-7
Cc1cc(NCc2ccccc2)c2ccccc2n1	0	·	·	4	-2	·	·
C/C(=N/NC(=O)c1ccncc1)c1cc2ccc(O)cc2oc1=O	18	1	3	30*	-11	584*	700*
CCC(C)C(NC(=O)OCc1ccccc1)C(=O)NC(Cc1ccc(O)cc1)C(=O)OC (configuration not stated)	17	8	2	27*	-26	4	18
COc1cccc(OC)c1C(=O)Nn1c(C2CCC2)nc2ccccc2c1=O	-2	1	0	-1	4	·	·
Cc1ccc(/C=N/NC(=O)c2nnn(-c3nonc3N)c2-c2ccc3c(c2)OCO3)s1	12	·	·	30*	-4	14	3
CCOc1ccc(CCNC(=O)CCS(=O)(=O)c2ccc(C)cc2)cc1OCC	-2	·	·	0	-1	·	·
Cc1ccc(/C=N/n2c(-c3cccs3)n[nH]c2=S)cc1	-3	-2	0	-1	-13	·	·
Cc1nnc(SCC(=O)N(CC(C)C)C2CCS(=O)(=O)C2)s1 (configuration not stated)	0	·	·	0	-2	·	·
CCC(=O)Nn1c(C2CCC2)nc2ccccc2c1=O	-1	·	·	0	13*	·	·	OXTR pot cf=-2
Cc1ccc(NS(=O)(=O)c2ccc(C(=O)N3CCCCCC3)cc2)cc1	14	·	·	21*	-12	13	17
O=C(O)c1cccc(NS(=O)(=O)c2cccc3nsnc23)c1	1	0	1	-1	10.0*	·	·	OXTR pot cf=-2
CC(NC(=O)Nc1ccc([N+](=O)[O-])cc1)C(c1ccccc1)N1CCOCC1 (configuration not stated)	20	1	0	52*	-12	26*	8
COc1ccc(CCNCC(O)COc2ccc(OC)cc2C(C)(C)C)cc1 (configuration not stated)	18	·	·	24*	-12	1	3
Clc1ncccc1-c1nc2ccccc2s1	-2	-2	0	-2	4	·	·
Cn1cc(CNC(=O)C2CCC(=O)N(Cc3ccc(Cl)cc3)C2)cn1 (configuration not stated)	6	·	·	1	-6	·	·
COc1ccc(/C=N/NC(=O)c2nnn(-c3nonc3N)c2-c2cccc(OC)c2)cc1	16	·	·	26*	-5	25*	25*
CCCCn1c(N)c(N(CC(C)C)C(=O)c2ccc(-c3ccc(Cl)cc3)o2)c(=O)[nH]c1=O	-3	·	·	-2	-6	·	·
Cc1ccc(NS(=O)(=O)c2ccc(C(=O)N3CCCCCCC3)cc2)cc1	8	·	·	15	-14	·	·
CCOC(=O)c1nc(C)n(-c2ccc([N+](=O)[O-])cc2)n1	0	0	1	1	-3	·	·
Cc1cc(C)nc(-n2nc(C)c(Sc3ccc(F)cc3)c2N)n1	-2	-2	0	-1	11*	·	·	OXTR pot cf=-7
SMILES	OXTR agonist	TRPN1 ag	TRPML3 agonist	V1aR counter	OXTR potentiator	V1aR agonist cf	OXTR ag counter	others
CCOC(=O)c1nc(C)n(-c2ccc(Cl)cc2)n1	-1	1	0	0	9.9*	·	·	OXTR pot cf=-1
O=c1c(-c2nc3ccccc3s2)cccn1Cc1ccc(Cl)cc1	0	0	1	22*	-17	0	-1
S=c1[nH]nc(-c2cccs2)n1/N=C/c1c(Cl)cccc1Cl	13	-3	1	27*	-10	14	1
CCOc1c(Cl)cc(/C=C/C(=O)N(CC)CC(=O)NCc2cccs2)cc1OC	-1	·	·	-2	-13	·	·
N#CCC(=N)N1CCN(c2ccc(F)cc2)CC1	0	0	0	0	2	·	·
CC[C@@]1(O)C(=O)OCc2c1cc1n(c2=O)Cc2cc3c(N)cccc3nc2-1	0	·	·	0	15*	·	·	OXTR pot cf=-3
CC(NC(=O)Nc1ccc(Cl)c(Cl)c1)C(c1ccccc1)N1CCOCC1 (configuration not stated)	14	1	0	44*	-18	25*	8
COc1ccc(CCNCC(O)COc2cccc(Br)c2)cc1OC (configuration not stated)	0	2	2	1	-4	·	·
COc1cc(C(=O)OCC(=O)N2CCC(Cc3ccccc3)CC2)cc(OC)c1OC	-3	·	·	0	-4	·	·
CC(NC(=O)c1ccc(Cl)cc1Cl)C(c1ccccc1)N1CCOCC1 (configuration not stated)	-2	-3	-1	-1	-8	·	·
CCOc1cccc(-c2c(C(=O)N/N=C/c3cccs3)nnn2-c2nonc2N)c1	19	·	·	24*	-5	14	7
Cc1nn(-c2ccccc2)c(N)c1Sc1cccc([N+](=O)[O-])c1	-1	3	0	2	-12	·	·
COCCN1C(=O)/C(=C/c2ccc(N3CCCC3)cc2)SC1=S	16	11	8	28*	-12	99*	76*
O=C(NCc1ccccc1Cl)C(=O)NCC1OCCN1S(=O)(=O)c1ccc(F)cc1 (configuration not stated)	-1	·	·	1	-12	·	·
COc1cccc(-c2c(C(=O)N/N=C(\C)c3ccc(Cl)s3)nnn2-c2nonc2N)c1	18	·	·	25*	-6	8	1
COc1ccc(/C=C2\SC(=S)N(CCC(=O)N3CCCCC3)C2=O)cc1	0	·	·	0	-1	·	·
Cc1ccc2c(C(=O)CCl)c(C)[nH]c2c1	0	1	3	0	-4	·	·
CCOC(=O)c1c(C)[nH]c(C)c1C(=O)CN1C(=O)NC2(CCCCCC2)C1=O	-2	·	·	-1	3	·	·
Cc1cc(NCc2ccccc2)nc2ccccc12	17	4	3	32*	-35	14	1
CN(CC(=O)NCc1ccc(F)cc1)CC(=O)Nc1ccc(Cl)c(C(F)(F)F)c1	16	·	·	29*	-15	10	13
